In ChEMBL document CHEMBL4024790 (J Med Chem, 2018):
Active and inactive are the calls of the source. No cut-off for these calls is given here.

Legend:
[1] = Apparent intrinsic clearance in human liver microsomes; format: ADME, microsome; conditions: read-out: CLH(app)
Liver [2] = experiment: Drug metabolism in human liver microsomes assessed as 1-(7-methyl-5-(1-methyl-5-(5-(trifluoromethyl)pyridin-2-yl)-1H-pyrazol-4-yl)imidazo[1,5-f][1,2,4]triazin-4-yl)azetidin-3-ol formation at 1 to 50 uM after 1 hr by LC-MS/MS analysis; format: ADME, microsome
Method in brief: (§1)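 Rat, dog or human liver microsomes or hepatocytes (P450 0.35–0.5 µM final) incubated with compound at 1, 10 or 50 µM in 100 mM phosphate buffer with 1 mM NADP regenerating system, 37°C for 1 h; quenched with 4 volumes acetonitrile, centrifuged, supernatant evaporated, reconstituted in 5% aqueous acetonitrile and analysed by reversed-phase LC.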

Liver [3] = experiment: Drug metabolism in rat liver microsomes assessed as 3-(7-methyl-5-(1-methyl-5-(5-(trifluoromethyl)pyridin-2-yl)-1H-pyrazol-4-yl)imidazo[1,5-f][1,2,4]triazin-4-ylamino)propanoic acid formation at 1 to 50 uM after 1 hr by LC-MS/MS analysis; format: ADME, microsome; method in brief: as §1
Liver [4] = experiment: Drug metabolism in rat liver microsomes assessed as 1-(7-methyl-5-(1-methyl-5-(5-(trifluoromethyl)pyridin-2-yl)-1H-pyrazol-4-yl)imidazo[1,5-f][1,2,4]triazin-4-yl)azetidin-3-ol formation at 1 to 50 uM after 1 hr by LC-MS/MS analysis; format: ADME, microsome; method in brief: as §1
[5] = Drug metabolism in dog hepatocytes assessed as 3-(7-methyl-5-(1-methyl-5-(5-(trifluoromethyl)pyridin-2-yl)-1H-pyrazol-4-yl)imidazo[1,5-f][1,2,4]triazin-4-ylamino)propanoic acid formation at 1 to 50 uM after 1 hr by LC-MS/MS analysis; format: ADME, cell-based, Canis lupus familiaris, Hepatocyte; method in brief: as §1
Brain = experiment: Drug uptake in rat brain at 5 to 250 mg/kg/day, po up to 15 days by microscopic method; format: ADME, organism-based; conditions: in vivo, 360 h
Method in brief: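 Exploratory rat toxicity study, oral dosing at 5, 50 and 250 mg/kg/day for up to 15 days, with microscopic examination of heart and vasculature and measurement of plasma and brain exposure.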

Canis familiaris [6] = experiment: Cardiotoxicity in dog up to 15 mg/kg/day, po for 14 days by microscopic method; format: toxicity, organism-based, Canis lupus familiaris; conditions: in vivo, 336 h
Canis familiaris [7] = organism: Canis familiaris; experiment: Cardiotoxicity in dog up to 1 month by microscopic method; format: toxicity, Canis lupus familiaris
Rattus norvegicus [8] = organism: Rattus norvegicus; experiment: Toxicity in rat assessed as effect on vasculature up to 1 month by microscopic method; conditions: in vivo
Rattus norvegicus [9] = experiment: Reversal of MK-801-induced disruption of low frequency cortical delta oscillation in Sprague-Dawley rat brain at 0.1 mg/kg, iv up to 55 mins by electrophysiology method; format: functional, organism-based
Rattus norvegicus [10] = experiment: Reversal of MK-801-induced disruption of low frequency cortical delta oscillation in Sprague-Dawley rat brain at 0.03 mg/kg, iv measured up to 55 mins by electrophysiology method; format: functional, organism-based
Rattus norvegicus [11] = experiment: Effect on spontaneous locomotor activity in Long Evans rat at 0.32 to 3.2 mg/kg, sc; format: ADME, organism-based; conditions: in vivo
Method in brief: (§2)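 Rats dosed SC at 0.32, 1.0 and 3.2 mg/kg; conditioned avoidance responding also run in combination with risperidone 0.032 mg/kg.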

Rattus norvegicus [12] = experiment: Effect on risperidone-induced antipsychotic activity in Long Evans rat at 0.32 to 3.2 mg/kg, sc by conditioned avoidance responding assay; format: functional, organism-based; method in brief: as §2
Mus musculus [13] = experiment: In vivo effect on phosphorylated CREB level in CD-1 mouse brain hippocampus by immunoassay; format: functional, organism-based
Mus musculus [14] = organism: Mus musculus; experiment: Increase in cGMP level in CD-1 mouse brain cortex assessed as unbound brain concentration required to show the effect by immunoassay; format: functional
Method in brief: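 CD-1 mice dosed SC (solution in 20% SBE-β-CD with 2 molar equivalents 1N HCl, 1 mL/kg); euthanized by focused microwave irradiation of brain; cortex, striatum, hippocampus homogenized in 0.5 N HCl, centrifuged; cyclic nucleotides in supernatant by enzyme immunoassay. Unbound brain exposure from satellite animals; dose-response and time-course data combined with linear model; one-way ANOVA with Fisher's PLSD.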

Cytochrome P450 2C9 = Cytochrome P450 2C9 (Homo sapiens, UniProt P11712); experiment: Time-dependant inhibition of recombinant human CYP2C9; format: ADME; conditions: recombinant enzyme
[15] = Cmax in Wistar Han rat at 5 mg/kg, po administered via gavage by LC-MS/MS analysis; format: ADME, organism-based; parameters: dose 5 mg/kg, route oral; conditions: in vivo
[16] = Oral bioavailability in Wistar Han rat at 5 mg/kg administered via gavage by LC-MS/MS analysis; format: ADME, organism-based; conditions: in vivo
[17] = Plasma clearance in Wistar Han rat at 1 mg/kg, iv by LC-MS/MS analysis; format: ADME, organism-based
Method in brief: (§3)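 Single iv dose to male Wistar-Han rats (1 mg/kg) or dogs (0.3 mg/kg), given as a solution in 20% (w/v) SBECD with HCl. Dose volume 1 mL/kg in rats and 0.4 mL/kg in dogs. Blood taken by carotid artery cannula from 2 min to 24 h into K2EDTA (rat) or K3EDTA (dog) tubes. Plasma analysed by LC-MS/MS with positive electrospray after acetonitrile precipitation with internal standard.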

[18] = Volume of distribution at steady state in Wistar Han rat at 1 mg/kg, iv by LC-MS/MS analysis; format: ADME, organism-based; conditions: in vivo, read-out: Vdss
Method in brief: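 Male Wistar-Han rats got a single IV dose as a solution in 20% (w/v) sulfobutyl ether β-cyclodextrin with hydrochloric acid, at 1 mL/kg. Blood was drawn into K2EDTA via carotid artery cannula at set times from 2 min to 24 h. Plasma was protein-precipitated with acetonitrile plus internal standard and quantified by LC-MS/MS with positive electrospray, standard curve 0.61 to 625 ng/mL.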

[19] = AUC (0 to infinity) in beagle dog at 5 mg/kg, po administered via gavage by LC-MS/MS analysis; format: ADME, organism-based, Canis lupus familiaris; parameters: dose 5 mg/kg, route oral, time infinity; conditions: in vivo
[20] = Terminal half life in beagle dog at 5 mg/kg, po administered via gavage by LC-MS/MS analysis; format: ADME, organism-based, Canis lupus familiaris; conditions: in vivo, read-out: beta t1/2 (converted)
[21] = Cmax in beagle dog at 0.3 mg/kg, iv by LC-MS/MS analysis; format: ADME, organism-based, Canis lupus familiaris; parameters: dose 0.3 mg/kg, route intravenous; conditions: in vivo
Method in brief: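 Male Wistar-Han rats given single 1 mg/kg IV; beagle dogs 0.3 mg/kg IV; solution in 20% (w/v) sulfobutyl ether β-cyclodextrin with hydrochloric acid, 1 mL/kg (rat) or 0.4 mL/kg (dog). Blood via carotid artery cannula between 2 min and 24 h into EDTA tubes; plasma analysed by LC-MS/MS with positive electrospray.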

[22] = Terminal half life in beagle dog at 0.3 mg/kg, iv by LC-MS/MS analysis; format: ADME, organism-based, Canis lupus familiaris; conditions: in vivo, read-out: beta t1/2 (converted); method in brief: as §3

Sequence of Cytochrome P450 2C9 (P11712 whole entry): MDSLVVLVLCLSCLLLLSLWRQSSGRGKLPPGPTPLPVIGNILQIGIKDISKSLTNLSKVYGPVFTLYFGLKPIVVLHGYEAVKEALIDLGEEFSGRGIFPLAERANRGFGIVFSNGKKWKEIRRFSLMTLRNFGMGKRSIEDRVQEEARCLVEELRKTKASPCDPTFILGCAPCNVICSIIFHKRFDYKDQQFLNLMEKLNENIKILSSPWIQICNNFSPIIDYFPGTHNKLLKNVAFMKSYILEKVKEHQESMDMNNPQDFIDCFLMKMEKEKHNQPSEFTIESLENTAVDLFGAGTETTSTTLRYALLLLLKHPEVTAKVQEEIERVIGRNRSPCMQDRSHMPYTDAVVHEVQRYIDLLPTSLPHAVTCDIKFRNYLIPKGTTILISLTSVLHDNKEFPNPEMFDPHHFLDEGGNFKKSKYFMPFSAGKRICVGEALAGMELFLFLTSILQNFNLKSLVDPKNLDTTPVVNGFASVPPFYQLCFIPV

CLint scaled [1]: 52 mL/min/kg | Drug metabolism (Liver [2]): Metabolite_Detected | Drug metabolism (Liver [3]): Metabolite_Detected | Drug metabolism (Liver [4]): Metabolite_Detected | Drug metabolism [5]: Metabolite_Detected | Drug uptake (Brain): Active | TDI (Cytochrome P450 2C9): Not Active | Cmax [15]: 363 ng/mL | bioavailability [16]: 44% | clearance [17]: 122 mL/min/kg | Vd [18]: 3.94 L/kg | AUC(0-inf) [19]: 4120 ng·h/mL | half-life [20]: 4.1 h | Cmax [21]: 293 ng/mL | half-life [22]: 5 h
Compound: Cc1nc(-c2cnn(C)c2-c2ccc(C(F)(F)F)cn2)c2c(N3CCC3)ncnn12 [PF-05180999]
Activity (Canis familiaris [6]): Non-Toxic | Activity (Canis familiaris [7]): Non-Toxic | Activity (Rattus norvegicus [8]): Non-Toxic | Activity (Rattus norvegicus [9]): Active | Activity (Rattus norvegicus [10]): inactive | Activity (Rattus norvegicus [11]): Non-Toxic | Activity (Rattus norvegicus [12]): inactive | Activity (Mus musculus [13]): inactive | fEC50 (Mus musculus [14]): 79.4 nM
